Values after ≈ are worked out from the molar mass of the structure shown.
Each compound was assayed on Bacillus subtilis (assay: Antibacterial activity against Bacillus subtilis ATCC 6633 after 18 hrs by microdilution assay). Details: ATCC 6633, 18 h.
Format: functional
Method in brief: (§1)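 Broth microdilution in Mueller Hinton broth, inoculum 5 × 10^5–10^6 cfu/mL final, compounds dissolved in DMSO (at most 1% in the solution), 37 °C for 18 h aerobically. Blank controls received DMSO alone; magnolol served as positive control.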

| MIC [µg/mL] | SMILES |
| --- | --- |
| 3.12 (≈ 6.38 µM) | C=C1CC[C@H]2C(C)(C)[C@@H](O)CC[C@]2(C)[C@H]1CC[C@H]1C(C)=CC[C@@H](C(C)(C)O)[C@]1(C)CCC(=O)OC [LAMESTICUMIN B] |
| 12.5 (≈ 25.8 µM) | C=C1CC[C@H]2C(C)(C)C(=O)CC[C@]2(C)[C@H]1CCC1=C(C)[C@H](O)C[C@@H](C(=C)C)[C@]1(C)CCC(=O)OC [LAMESTICUMIN E] |
| 3.12 (≈ 6.44 µM) | C=C(C)[C@@H]1CC=C(C)[C@H](CC[C@H]2C(=C)CC[C@H]3C(C)(C)[C@@H](O)CC[C@]23C)[C@@]1(C)CCC(=O)OCC [ETHYL LANSIOLATE] |

What follows are compounds tested on Shigella flexneri (assay: Antibacterial activity against Shigella flexneri ATCC 12022 after 18 hrs by microdilution assay). Details: ATCC 12022, 18 h.
Format: functional
Method in brief: as §1

| MIC [µg/mL] | SMILES |
| --- | --- |
| > 50 | C=C1CC[C@H]2C(C)(C)[C@@H](O)CC[C@]2(C)[C@H]1CC[C@H]1C(C)=CC[C@@H](C(C)(C)O)[C@]1(C)CCC(=O)OC [LAMESTICUMIN B] |
| > 50 | C=C1CC[C@H]2C(C)(C)C(=O)CC[C@]2(C)[C@H]1CCC1=C(C)[C@H](O)C[C@@H](C(=C)C)[C@]1(C)CCC(=O)OC [LAMESTICUMIN E] |
| > 50 | C=C(C)[C@@H]1CC=C(C)[C@H](CC[C@H]2C(=C)CC[C@H]3C(C)(C)[C@@H](O)CC[C@]23C)[C@@]1(C)CCC(=O)OCC [ETHYL LANSIOLATE] |

What follows are compounds tested on Escherichia coli (assay: Antibacterial activity against Escherichia coli ATCC 25922 after 18 hrs by microdilution assay). Details: ATCC 25922, 18 h.
Format: functional
Method in brief: as §1

| MIC [µg/mL] | SMILES |
| --- | --- |
| > 50 | C=C1CC[C@H]2C(C)(C)[C@@H](O)CC[C@]2(C)[C@H]1CC[C@H]1C(C)=CC[C@@H](C(C)(C)O)[C@]1(C)CCC(=O)OC [LAMESTICUMIN B] |
| > 50 | C=C1CC[C@H]2C(C)(C)C(=O)CC[C@]2(C)[C@H]1CCC1=C(C)[C@H](O)C[C@@H](C(=C)C)[C@]1(C)CCC(=O)OC [LAMESTICUMIN E] |
| > 50 | C=C(C)[C@@H]1CC=C(C)[C@H](CC[C@H]2C(=C)CC[C@H]3C(C)(C)[C@@H](O)CC[C@]23C)[C@@]1(C)CCC(=O)OCC [ETHYL LANSIOLATE] |

The compounds below were run on Staphylococcus aureus (assay: Antibacterial activity against Micrococcus pyogenes clinical isolate after 18 hrs by microdilution assay). Details: not given.
Format: functional
Method in brief: as §1

| MIC [µg/mL] | SMILES |
| --- | --- |
| 3.12 (≈ 6.38 µM) | C=C1CC[C@H]2C(C)(C)[C@@H](O)CC[C@]2(C)[C@H]1CC[C@H]1C(C)=CC[C@@H](C(C)(C)O)[C@]1(C)CCC(=O)OC [LAMESTICUMIN B] |
| 6.25 (≈ 12.9 µM) | C=C1CC[C@H]2C(C)(C)C(=O)CC[C@]2(C)[C@H]1CCC1=C(C)[C@H](O)C[C@@H](C(=C)C)[C@]1(C)CCC(=O)OC [LAMESTICUMIN E] |
| 3.12 (≈ 6.44 µM) | C=C(C)[C@@H]1CC=C(C)[C@H](CC[C@H]2C(=C)CC[C@H]3C(C)(C)[C@@H](O)CC[C@]23C)[C@@]1(C)CCC(=O)OCC [ETHYL LANSIOLATE] |

What follows are compounds tested on Pseudomonas aeruginosa (assay: Antibacterial activity against Pseudomonas aeruginosa ATCC 14502 after 18 hrs by microdilution assay). Details: ATCC 14502, 18 h.
Format: functional
Method in brief: as §1

| MIC [µg/mL] | SMILES |
| --- | --- |
| > 50 | C=C1CC[C@H]2C(C)(C)[C@@H](O)CC[C@]2(C)[C@H]1CC[C@H]1C(C)=CC[C@@H](C(C)(C)O)[C@]1(C)CCC(=O)OC [LAMESTICUMIN B] |
| > 50 | C=C1CC[C@H]2C(C)(C)C(=O)CC[C@]2(C)[C@H]1CCC1=C(C)[C@H](O)C[C@@H](C(=C)C)[C@]1(C)CCC(=O)OC [LAMESTICUMIN E] |
| > 50 | C=C(C)[C@@H]1CC=C(C)[C@H](CC[C@H]2C(=C)CC[C@H]3C(C)(C)[C@@H](O)CC[C@]23C)[C@@]1(C)CCC(=O)OCC [ETHYL LANSIOLATE] |

Each compound was assayed on Bacillus cereus (assay: Antibacterial activity against Bacillus cereus clinical isolate after 18 hrs by microdilution assay). Details: not given.
Format: functional
Method in brief: as §1

| MIC [µg/mL] | SMILES |
| --- | --- |
| 3.12 (≈ 6.38 µM) | C=C1CC[C@H]2C(C)(C)[C@@H](O)CC[C@]2(C)[C@H]1CC[C@H]1C(C)=CC[C@@H](C(C)(C)O)[C@]1(C)CCC(=O)OC [LAMESTICUMIN B] |
| 3.12 (≈ 6.44 µM) | C=C1CC[C@H]2C(C)(C)C(=O)CC[C@]2(C)[C@H]1CCC1=C(C)[C@H](O)C[C@@H](C(=C)C)[C@]1(C)CCC(=O)OC [LAMESTICUMIN E] |
| 3.12 (≈ 6.44 µM) | C=C(C)[C@@H]1CC=C(C)[C@H](CC[C@H]2C(=C)CC[C@H]3C(C)(C)[C@@H](O)CC[C@]23C)[C@@]1(C)CCC(=O)OCC [ETHYL LANSIOLATE] |

Each compound was assayed on Staphylococcus aureus (assay: Antibacterial activity against Staphylococcus aureus ATCC 25923 after 18 hrs by microdilution assay). Details: ATCC 25923, 18 h.
Format: functional
Method in brief: as §1

| MIC [µg/mL] | SMILES |
| --- | --- |
| 6.25 (≈ 12.8 µM) | C=C1CC[C@H]2C(C)(C)[C@@H](O)CC[C@]2(C)[C@H]1CC[C@H]1C(C)=CC[C@@H](C(C)(C)O)[C@]1(C)CCC(=O)OC [LAMESTICUMIN B] |
| > 50 | C=C1CC[C@H]2C(C)(C)C(=O)CC[C@]2(C)[C@H]1CCC1=C(C)[C@H](O)C[C@@H](C(=C)C)[C@]1(C)CCC(=O)OC [LAMESTICUMIN E] |
| 6.25 (≈ 12.9 µM) | C=C(C)[C@@H]1CC=C(C)[C@H](CC[C@H]2C(=C)CC[C@H]3C(C)(C)[C@@H](O)CC[C@]23C)[C@@]1(C)CCC(=O)OCC [ETHYL LANSIOLATE] |

These compounds were tested on Serratia marcescens (assay: Antibacterial activity against Serratia marcescens ATCC 25419 after 18 hrs by microdilution assay). Details: ATCC 25419, 18 h.
Format: functional
Method in brief: as §1

| MIC [µg/mL] | SMILES |
| --- | --- |
| > 50 | C=C1CC[C@H]2C(C)(C)[C@@H](O)CC[C@]2(C)[C@H]1CC[C@H]1C(C)=CC[C@@H](C(C)(C)O)[C@]1(C)CCC(=O)OC [LAMESTICUMIN B] |
| > 50 | C=C1CC[C@H]2C(C)(C)C(=O)CC[C@]2(C)[C@H]1CCC1=C(C)[C@H](O)C[C@@H](C(=C)C)[C@]1(C)CCC(=O)OC [LAMESTICUMIN E] |
| > 50 | C=C(C)[C@@H]1CC=C(C)[C@H](CC[C@H]2C(=C)CC[C@H]3C(C)(C)[C@@H](O)CC[C@]23C)[C@@]1(C)CCC(=O)OCC [ETHYL LANSIOLATE] |

The compounds below were run on Staphylococcus epidermidis (assay: Antibacterial activity against Staphylococcus epidermidis ATCC 12228 after 18 hrs by microdilution assay). Details: ATCC 12228, 18 h.
Format: functional
Method in brief: as §1

| MIC [µg/mL] | SMILES |
| --- | --- |
| 12.5 (≈ 25.6 µM) | C=C1CC[C@H]2C(C)(C)[C@@H](O)CC[C@]2(C)[C@H]1CC[C@H]1C(C)=CC[C@@H](C(C)(C)O)[C@]1(C)CCC(=O)OC [LAMESTICUMIN B] |
| > 50 | C=C1CC[C@H]2C(C)(C)C(=O)CC[C@]2(C)[C@H]1CCC1=C(C)[C@H](O)C[C@@H](C(=C)C)[C@]1(C)CCC(=O)OC [LAMESTICUMIN E] |
| 12.5 (≈ 25.8 µM) | C=C(C)[C@@H]1CC=C(C)[C@H](CC[C@H]2C(=C)CC[C@H]3C(C)(C)[C@@H](O)CC[C@]23C)[C@@]1(C)CCC(=O)OCC [ETHYL LANSIOLATE] |

What follows are compounds tested on Alcaligenes faecalis (assay: Antibacterial activity against Alcaligenes faecalis ATCC 8750 after 18 hrs by microdilution assay). Details: ATCC 8750, 18 h.
Format: functional
Method in brief: as §1

| MIC [µg/mL] | SMILES |
| --- | --- |
| > 50 | C=C1CC[C@H]2C(C)(C)[C@@H](O)CC[C@]2(C)[C@H]1CC[C@H]1C(C)=CC[C@@H](C(C)(C)O)[C@]1(C)CCC(=O)OC [LAMESTICUMIN B] |
| > 50 | C=C1CC[C@H]2C(C)(C)C(=O)CC[C@]2(C)[C@H]1CCC1=C(C)[C@H](O)C[C@@H](C(=C)C)[C@]1(C)CCC(=O)OC [LAMESTICUMIN E] |
| > 50 | C=C(C)[C@@H]1CC=C(C)[C@H](CC[C@H]2C(=C)CC[C@H]3C(C)(C)[C@@H](O)CC[C@]23C)[C@@]1(C)CCC(=O)OCC [ETHYL LANSIOLATE] |

The compounds below were run on Micrococcus luteus (assay: Antibacterial activity against Micrococcus luteus ATCC 9341 after 18 hrs by microdilution assay). Details: ATCC 9341, 18 h.
Format: functional
Method in brief: as §1

| MIC [µg/mL] | SMILES |
| --- | --- |
| 3.12 (≈ 6.38 µM) | C=C1CC[C@H]2C(C)(C)[C@@H](O)CC[C@]2(C)[C@H]1CC[C@H]1C(C)=CC[C@@H](C(C)(C)O)[C@]1(C)CCC(=O)OC [LAMESTICUMIN B] |
| > 50 | C=C1CC[C@H]2C(C)(C)C(=O)CC[C@]2(C)[C@H]1CCC1=C(C)[C@H](O)C[C@@H](C(=C)C)[C@]1(C)CCC(=O)OC [LAMESTICUMIN E] |
| 6.25 (≈ 12.9 µM) | C=C(C)[C@@H]1CC=C(C)[C@H](CC[C@H]2C(=C)CC[C@H]3C(C)(C)[C@@H](O)CC[C@]23C)[C@@]1(C)CCC(=O)OCC [ETHYL LANSIOLATE] |

From ChEMBL document CHEMBL1781965, “Onoceranoid-type triterpenoids from Lansium domesticum” (2011)
